From ChEMBL document CHEMBL3763142, “Discovery of potent anti-tuberculosis agents targeting leucyl-tRNA synthetase” (Bioorg Med Chem, 2016)
Values after ≈ are worked out from the molar mass of the structure shown.

How the values were obtained:
[1] = Inhibition of Mycobacterium tuberculosis leucyl-tRNA synthetase assessed as reduction of [14C]-L-leucine ligation to tRNA incubated for 5 mins by scintillation counting method in presence of ATP
How it was run: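 His-tag Ni-NTA-purified M. tuberculosis LeuRS (25 nM) expressed in E. coli Rosetta (DE3). Buffer: 100 mM Tris-HCl pH 8.0, 10 mM MgCl2, 2 mM DTT, 90 µM [14C]-L-leucine, 4 mg/ml E. coli tRNA. Inhibitor (DMSO) preincubated 5 min at 37 °C; started with 2 mM ATP (final). TCA-quenched, scintillation-counted; at least triplicates averaged for IC50.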

[2] = Cytotoxicity against mouse J774 cells assessed as cell viability at 80 ug/ml by MTT assay; assay type: cell-based; conditions: read-out: Activity
How it was run: (§1)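 MTT proliferation assay on uninfected J774 macrophages, run in parallel with the intracellular infection assay at the same three concentrations. Reported as percentage viability.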

[3] = Cytotoxicity against mouse J774 cells assessed as cell viability at 8 ug/ml by MTT assay; assay type: cell-based; conditions: read-out: Activity; how it was run: as §1
[4] = system: Mycobacterium tuberculosis; test: Antimicrobial activity against Mycobacterium tuberculosis infected in mouse J774 cells assessed as log reduction of bacterial burden at 80 ug/ml after 7 days; assay type: functional
How it was run: (§2)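 J774 cells in RPMI 1640 with L-glutamine/FBS, 2.0*10^5 per well, then switched to 1% FBS. Infected 4 h at MOI 5, washed, drug added for 7 days. At 0 and 7 d, lysed with SDS, DNase-treated and plated on 7H10 agar for CFU. Log reduction is from 0 h to day 7; duplicates, rifampin positive control.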

[5] = Cytotoxicity against mouse J774 cells assessed as cell viability at 0.8 ug/ml by MTT assay; assay type: cell-based; conditions: read-out: Activity; how it was run: as §1
[6] = system: Mycobacterium tuberculosis; test: Antimicrobial activity against Mycobacterium tuberculosis infected in mouse J774 cells assessed as log reduction of bacterial burden at 0.8 ug/ml after 7 days; assay type: functional; how it was run: as §2
[7] = system: Mycobacterium tuberculosis; test: Antimicrobial activity against Mycobacterium tuberculosis infected in mouse J774 cells assessed as log reduction of bacterial burden at 8 ug/ml after 7 days; assay type: functional; how it was run: as §2
[8] = target: Leucine--tRNA ligase, cytoplasmic (Homo sapiens, UniProt Q9P2J5); test: Inhibition of human leucyl-tRNA synthetase assessed as reduction of [14C]-L-leucine ligation to tRNA incubated for 5 mins by scintillation counting method in presence of ATP
Sequence of Leucine--tRNA ligase, cytoplasmic (Q9P2J5 whole entry): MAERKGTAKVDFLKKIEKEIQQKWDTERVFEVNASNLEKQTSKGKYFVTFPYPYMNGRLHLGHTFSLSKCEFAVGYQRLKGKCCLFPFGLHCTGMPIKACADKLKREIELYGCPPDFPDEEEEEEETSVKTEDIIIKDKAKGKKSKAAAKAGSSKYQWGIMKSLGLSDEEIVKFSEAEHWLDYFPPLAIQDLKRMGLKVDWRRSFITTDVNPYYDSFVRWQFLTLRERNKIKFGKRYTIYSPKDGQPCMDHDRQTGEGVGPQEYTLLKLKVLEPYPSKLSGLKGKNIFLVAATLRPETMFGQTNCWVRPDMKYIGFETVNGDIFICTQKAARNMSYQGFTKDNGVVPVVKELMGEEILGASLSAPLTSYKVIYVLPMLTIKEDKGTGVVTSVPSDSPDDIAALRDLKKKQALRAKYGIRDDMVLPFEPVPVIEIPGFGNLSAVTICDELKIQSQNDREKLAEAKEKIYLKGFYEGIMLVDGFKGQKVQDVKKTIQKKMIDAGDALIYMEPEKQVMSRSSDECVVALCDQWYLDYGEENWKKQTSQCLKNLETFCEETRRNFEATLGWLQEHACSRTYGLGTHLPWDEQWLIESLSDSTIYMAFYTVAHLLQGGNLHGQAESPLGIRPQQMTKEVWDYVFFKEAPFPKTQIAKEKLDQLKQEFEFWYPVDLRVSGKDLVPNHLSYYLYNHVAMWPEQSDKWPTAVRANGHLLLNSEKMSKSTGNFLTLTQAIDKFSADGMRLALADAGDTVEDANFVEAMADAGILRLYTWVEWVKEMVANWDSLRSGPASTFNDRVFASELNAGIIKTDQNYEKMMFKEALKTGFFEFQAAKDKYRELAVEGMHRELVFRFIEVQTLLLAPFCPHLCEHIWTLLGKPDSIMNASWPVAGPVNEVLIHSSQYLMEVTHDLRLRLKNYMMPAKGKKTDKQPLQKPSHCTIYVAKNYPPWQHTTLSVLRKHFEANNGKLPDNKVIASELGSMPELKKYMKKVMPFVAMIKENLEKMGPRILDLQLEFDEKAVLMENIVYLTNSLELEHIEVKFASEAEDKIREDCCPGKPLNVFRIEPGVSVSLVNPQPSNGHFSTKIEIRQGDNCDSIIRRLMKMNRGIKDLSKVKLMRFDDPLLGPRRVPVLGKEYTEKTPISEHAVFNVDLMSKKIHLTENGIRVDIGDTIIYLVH

[9] = system: Mycobacterium tuberculosis; test: Antimicrobial activity against Mycobacterium tuberculosis H37Rv assessed as growth inhibition after 5 days by fluorescence analysis; conditions: 120 h

Compound: Oc1ccc(Br)cc1/C=N/Nc1nccs1
- IC50 [1]: > 20 µM

Compound: O=[N+]([O-])c1cccc(-c2csc(N/N=C/c3cccc(O)c3)n2)c1
- IC50 [1]: > 20 µM

Compound: CO[C@H]1/C=C/O[C@@]2(C)Oc3c(C)c(O)c4c(O)c(c(/C=N/N5CCN(C)CC5)c(O)c4c3C2=O)NC(=O)/C(C)=C\C=C\[C@H](C)[C@H](O)[C@@H](C)[C@@H](O)[C@@H](C)[C@H](OC(C)=O)[C@@H]1C [RIFAMPIN]
- viability at 80 ug/ml [2]: 73%
- viability at 8 ug/ml [3]: 85%
- Activity [4]: 2.86 deltalog10CFU
- viability at 0.8 ug/ml [5]: 95%
- Activity [6]: 1.06 deltalog10CFU
- Activity [7]: 2.39 deltalog10CFU

Compound: COc1cc(/C=N/Nc2nc(-c3ccc(Cl)cc3)cs2)cc(Br)c1O
- IC50 [1]: 4.54 µM
- IC50 [8]: 27.6 µM
- IC50 [9]: 200 µM
- IC90 [9]: > 200 µM
- MIC [9]: > 200 µM

Compound: CC(=O)c1sc(N/N=C/c2cc(Br)ccc2O)nc1C
- IC50 [1]: > 20 µM

Compound: CC(/C=C1\SC(=S)N(CCC(=O)Nc2ccc(O)cc2)C1=O)=C\c1ccccc1
- IC50 [1]: 22.2 µM

Compound: COc1cc(/C=N/Nc2nc(-c3cccc([N+](=O)[O-])c3)cs2)cc(Br)c1O
- IC50 [1]: > 20 µM

Compound: COc1ccc(/C=N/Nc2nc(-c3ccccc3)c(-c3ccccc3)s2)cc1O
- IC50 [1]: > 20 µM

Compound: CCOC(=O)Cc1csc(N/N=C/c2cc(Br)c(O)c(Br)c2)n1
- IC50 [1]: > 20 µM

Compound: COc1cc(/C=N\Nc2nc(-c3ccc([N+](=O)[O-])cc3)cs2)cc([N+](=O)[O-])c1O
- IC50 [1]: 8 µM
- IC50 [8]: 45.8 µM
- IC50 [9]: 20.6 µM
- IC90 [9]: 28.8 µM
- MIC [9]: 50 µM (≈ 20.8 µg/mL)

Compound: O=[N+]([O-])c1cccc(-c2csc(N/N=C/c3ccccc3O)n2)c1
- IC50 [1]: > 20 µM

Compound: CC(/C=C1\SC(=S)N(CCC(=O)Nc2ccc(C(=O)O)c(O)c2)C1=O)=C\c1ccccc1
- IC50 [1]: > 50 µM

Compound: COc1cc(/C=N/Nc2nc(C)cs2)cc(Br)c1O
- IC50 [1]: > 20 µM

Compound: COc1cc(/C=N/Nc2nc(-c3ccc(Cl)cc3Cl)cs2)ccc1O
- IC50 [1]: > 20 µM

Compound: COc1cc(/C=N/Nc2nccs2)ccc1O
- IC50 [1]: > 20 µM

Compound: COc1cc(/C=N/Nc2nccs2)cc(OC)c1O
- IC50 [1]: > 20 µM

Compound: COc1cc(/C=N/Nc2nc(C)c(C(C)=O)s2)cc(Br)c1O
- IC50 [1]: > 20 µM

Compound: COc1cc(/C=N/Nc2nc(-c3ccccc3)cs2)cc(Br)c1O
- IC50 [1]: > 20 µM

Compound: O=[N+]([O-])c1ccc(-c2csc(N/N=C/c3cc(Br)cc(Br)c3O)n2)cc1
- IC50 [1]: 19.3 µM
- IC50 [9]: 86 µM
- IC90 [9]: > 200 µM
- MIC [9]: > 200 µM

Compound: Oc1ccc(/C=N/Nc2nc(-c3ccccc3)c(-c3ccccc3)s2)cc1
- IC50 [1]: > 20 µM

Compound: COc1cc(/C=N\Nc2nc(-c3ccc(Br)cc3)cs2)cc([N+](=O)[O-])c1O
- viability at 80 ug/ml [2]: 10%
- IC50 [1]: 6 µM
- viability at 8 ug/ml [3]: < 10%
- IC50 [8]: 116 µM
- Activity [4]: 1.2 deltalog10CFU
- viability at 0.8 ug/ml [5]: 100%
- Activity [6]: 1.96 deltalog10CFU
- Activity [7]: 1.42 deltalog10CFU
- IC50 [9]: 10 µM
- IC90 [9]: 13.5 µM
- MIC [9]: 25 µM (≈ 11.2 µg/mL)

Compound: Cc1nc(N/N=C/c2ccc(O)cc2)sc1C
- IC50 [1]: > 20 µM

Compound: CCOC(=O)c1sc(N/N=C/c2ccc(O)c(OC)c2)nc1C
- IC50 [1]: 11.4 µM
- IC50 [8]: 116 µM
- IC50 [9]: 59 µM
- IC90 [9]: > 200 µM
- MIC [9]: 81 µM (≈ 27.2 µg/mL)

Compound: COc1cc(/C=N/Nc2nc(-c3ccccc3)c(-c3ccccc3)s2)cc(OC)c1O
- IC50 [1]: > 20 µM

Compound: O=[N+]([O-])c1cc(/C=N\Nc2nccs2)ccc1O
- IC50 [1]: 20 µM
- IC50 [9]: 59.4 µM
- IC90 [9]: > 100 µM

Compound: O=C(O)c1ccc(/C=N/Nc2nccs2)cc1
- IC50 [1]: > 20 µM

Compound: O=[N+]([O-])c1ccc(-c2csc(N/N=C/c3cc(Br)c(O)c(Br)c3)n2)cc1
- IC50 [1]: 2.27 µM
- IC50 [8]: 18.7 µM
- IC50 [9]: 130 µM
- IC90 [9]: > 200 µM
- MIC [9]: > 200 µM

Compound: COc1cc(/C=N/Nc2nc(-c3cccc([N+](=O)[O-])c3)cs2)cc(OC)c1O
- IC50 [1]: > 20 µM

Compound: COc1cc(/C=N/Nc2nc(-c3cccc([N+](=O)[O-])c3)cs2)ccc1O
- IC50 [1]: 15.9 µM
- IC50 [9]: > 200 µM
- IC90 [9]: > 200 µM
- MIC [9]: > 200 µM

Compound: COc1cc(/C=N/Nc2nccs2)cc(Br)c1O
- IC50 [1]: > 20 µM

Compound: O=[N+]([O-])c1ccc(-c2csc(N/N=C\c3ccc(O)c([N+](=O)[O-])c3)n2)cc1
- IC50 [1]: 20 µM
- IC50 [9]: > 100 µM
- IC90 [9]: > 100 µM

Compound: COc1cc(/C=N/Nc2nc(-c3ccc(Br)cc3)cs2)cc(OC)c1OC
- IC50 [1]: > 20 µM

Compound: COc1cc(/C=N/Nc2nc(-c3ccccc3)cs2)cc(OC)c1O
- IC50 [1]: > 20 µM
